Measurements published in ChEMBL document CHEMBL4130549, “Synthesis and bioactivities study of new antibacterial peptide mimics: The dialkyl cationic amphiphiles” (Eur J Med Chem, 2018).
Activity calls are given as the source filed them. The calls are words filed in the database; no cut-off is given here.

Assays:
Escherichia coli [1] = assay: Antibacterial activity against Escherichia coli ATCC 25922 after 16 to 20 hrs by broth microdilution method; type: functional
How it was run: (§1)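 Broth microdilution per CLSI in cation-adjusted Mueller-Hinton broth; 4-6 h cultures (~10⁸ CFU/mL) diluted to ~10⁶ CFU/mL and mixed 1:1 with twofold dilutions of water-dissolved compound (256 to 0.5 µg/mL). Incubated 16-20 h at 37 °C; MIC read visually. Each concentration run in duplicate, whole experiment repeated at least twice. MRSA, KPC and NDM-1 strains were clinical isolates.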

Enterococcus faecalis = assay: Antibacterial activity against Enterococcus faecalis after 16 to 20 hrs by broth microdilution method; type: functional; how it was run: as §1
Staphylococcus aureus [2] = assay: Antibacterial activity against methicillin-resistant Staphylococcus aureus isolate M2 after 16 to 20 hrs by broth microdilution method; type: functional
How it was run: (§2)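 CLSI broth microdilution in cation-adjusted Mueller-Hinton broth. A 4-6 h culture was diluted to about 10⁶ CFU/mL and mixed 1:1 with twofold compound dilutions (256–0.5 µg/mL before mixing) prepared from aqueous stocks. Plates were incubated at 37 °C for 16-20 h. Each concentration was tested in duplicate, and the experiment was repeated at least twice.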

Staphylococcus aureus [3] = assay: Antibacterial activity against methicillin-resistant Staphylococcus aureus isolate M1 after 16 to 20 hrs by broth microdilution method; type: functional; how it was run: as §2
Staphylococcus aureus [4] = assay: Antibacterial activity against methicillin-resistant Staphylococcus aureus isolate M10 after 16 to 20 hrs by broth microdilution method; type: functional; how it was run: as §2
Staphylococcus aureus [5] = assay: Antibacterial activity against methicillin-resistant Staphylococcus aureus isolate M7 after 16 to 20 hrs by broth microdilution method; type: functional; how it was run: as §2
Staphylococcus aureus [6] = assay: Induction of inner membrane permeabilization in Staphylococcus aureus ATCC 29213 at 20 ug/ml measured every 2 mins for 12 mins by propidium iodide staining based fluorescence assay; type: functional, organism-based
How it was run: (§3)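 Mid-log cells (~10^8 CFU/mL) pre-incubated with propidium iodide (10 µM, 50 µL), 30 min for S. aureus and 40 min for E. coli. Fluorescence (ex 535/em 617 nm) read for 8 min, then compound added to 20 µg/mL final and monitored every 2 min for 12 min. Water-treated control.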

Staphylococcus aureus [7] = assay: Antibacterial activity against methicillin-resistant Staphylococcus aureus isolate M6 after 16 to 20 hrs by broth microdilution method; type: functional; how it was run: as §2
Staphylococcus aureus [8] = assay: Antibacterial activity against methicillin-resistant Staphylococcus aureus isolate M9 after 16 to 20 hrs by broth microdilution method; type: functional; how it was run: as §2
Staphylococcus aureus [9] = assay: Antibacterial activity against methicillin-resistant Staphylococcus aureus after 16 to 20 hrs by broth microdilution method; type: functional; how it was run: as §2
Staphylococcus aureus [10] = assay: Antibacterial activity against Staphylococcus aureus ATCC 29213 after 16 to 20 hrs by broth microdilution method; type: functional; how it was run: as §2
Escherichia coli [11] = assay: Induction of inner membrane permeabilization in Escherichia coli ATCC 25922 at 20 ug/ml measured every 2 mins for 12 mins by propidium iodide staining based fluorescence assay; type: functional, organism-based; how it was run: as §3
Staphylococcus aureus [12] = assay: Antibacterial activity against methicillin-resistant Staphylococcus aureus isolate M5 after 16 to 20 hrs by broth microdilution method; type: functional; how it was run: as §2
Staphylococcus aureus [13] = assay: Antibacterial activity against methicillin-resistant Staphylococcus aureus isolate M8 after 16 to 20 hrs by broth microdilution method; type: functional; how it was run: as §2
Staphylococcus aureus [14] = assay: Induction of cytoplasmic membrane depolarization in Staphylococcus aureus ATCC 29213 at 20 ug/ml measured every 2 mins for 12 mins by diSC35 staining based fluorescence assay; type: functional, organism-based
How it was run: (§4)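 Mid-log cells (4–6 h) pelleted, washed and resuspended (~10^8 CFU/mL) in PBS for S. aureus, or in 5 mM HEPES, 5 mM glucose and 100 mM KCl (1:1:1) for E. coli. Preloaded with diSC35 (10 µM, 50 µL), 30 min for S. aureus and 40 min plus EDTA (200 µM, 50 µL) for E. coli. Baseline read 8 min (ex 622/em 670 nm), then compound added to 20 µg/mL final and read every 2 min for 12 min. Water control.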

Escherichia coli [15] = assay: Induction of outer membrane permeabilization in Escherichia coli ATCC 25922 at 20 ug/ml measured every 2 mins for 12 mins by NPN staining based fluorescence assay; type: functional, organism-based
How it was run: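 Mid-log E. coli (~10^8 CFU/mL) in black plates pre-incubated about 40 min with NPN (10 µM, 50 µL). Baseline read 8 min (ex 350/em 420 nm), then compound added to 20 µg/mL final and fluorescence followed every 2 min for 12 min. Water-treated control.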

Escherichia coli [16] = assay: Induction of cytoplasmic membrane depolarization in Escherichia coli ATCC 25922 at 20 ug/ml measured every 2 mins for 12 mins by diSC35 staining based fluorescence assay; type: functional, organism-based; how it was run: as §4
[17] = Hemolytic activity in sheep RBC after 1 hr; type: ADME, cell-based, Ovis aries, Erythrocyte; conditions: sheep red blood cells (erythrocytes)
How it was run: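 Sheep RBCs suspended at 5% in PBS; 150 µL added to 50 µL compound dilutions (5120 to 10 µg/mL series). Incubated 1 h at 37 °C, then centrifuged; supernatant absorbance read at 540 nm. Lysis (%) = (A−A0)/(Atotal−A0)×100, with untreated 5% RBC as A0 and 0.1% Triton X-100 as total.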

Staphylococcus aureus [18] = assay: Antibacterial activity against methicillin-resistant Staphylococcus aureus isolate M4 after 16 to 20 hrs by broth microdilution method; type: functional; how it was run: as §2
Salmonella enterica = assay: Antibacterial activity against Salmonella enterica after 16 to 20 hrs by broth microdilution method; type: functional; how it was run: as §1
Staphylococcus aureus [19] = assay: Antibacterial activity against methicillin-resistant Staphylococcus aureus isolate M3 after 16 to 20 hrs by broth microdilution method; type: functional; how it was run: as §2

SMILES | MIC (Escherichia coli [1]) [µg/mL] | MIC (Enterococcus faecalis) [µg/mL] | MIC (Staphylococcus aureus [2]) [µg/mL] | MIC (Staphylococcus aureus [3]) [µg/mL] | MIC (Staphylococcus aureus [4]) [µg/mL] | MIC (Staphylococcus aureus [5]) [µg/mL] | Activity (Staphylococcus aureus [6]) | MIC (Staphylococcus aureus [7]) [µg/mL] | MIC (Staphylococcus aureus [8]) [µg/mL] | MIC (Staphylococcus aureus [9]) [µg/mL] | MIC (Staphylococcus aureus [10]) [µg/mL] | Activity (Escherichia coli [11]) | MIC (Staphylococcus aureus [12]) [µg/mL] | MIC (Staphylococcus aureus [13]) [µg/mL] | Activity (Staphylococcus aureus [14]) | Activity (Escherichia coli [15]) | Activity (Escherichia coli [16]) | HC50 at 1 h [17] [µg/mL] | MIC (Staphylococcus aureus [18]) [µg/mL] | MIC (Salmonella enterica) [µg/mL] | further results
C[C@@H](O)[C@H]1C(=O)N2C(C(=O)O)=C(S[C@@H]3CN[C@H](C(=O)N(C)C)C3)[C@H](C)[C@H]12 [MEROPENEM] | < 0.125 |  |  |  |  |  |  |  |  |  |  |  |  |  |  |  |  |  |  |  | 
CCCCCCCCCCN(CCCCCCCCCC)C(=O)[C@@H](N)CO.Cl | > 128 | 8 | 4 | 16 | 16 | 8 | Active | 8 | 16 | 16 | 8 | Active | 16 | 16 | Active | Active | Active | > 1000 | 4 | > 128 | MIC (Staphylococcus aureus [19]): 4 µg/mL
CCCCCCCCCCN(CCCCCCCCCC)C(=O)[C@H](N)CO.Cl | > 128 | 32 | 32 | 32 | 32 | 32 | Active | 32 | 32 | 32 | 16 | Active | 32 | 32 | Active | Active | Active | > 1000 | 32 | > 128 | MIC (Staphylococcus aureus [19]): 32 µg/mL
CCCCN(CCCC)C(=O)[C@@H](N)CCCCN.Cl.Cl | > 128 | 128 |  |  |  |  | Active |  |  |  | > 128 | Active |  |  | Active | Active | Active | 743 |  | 128 | 
CCCCCCCCN(CCCCCCCC)C(=O)[C@@H](N)Cc1ccccc1.Cl | > 128 | 128 | 16 | 32 | 32 | 16 | Active | 32 | 32 | 32 | 8 | Active | 32 | 32 | Active | Active | Active | > 1000 | 16 | > 128 | MIC (Staphylococcus aureus [19]): 16 µg/mL
CCCCCCCCN(CCCCCCCC)C(=O)[C@@H](N)[C@@H](C)CC.Cl | > 128 | 4 | 4 | 4 | 4 | 4 | Active | 4 | 4 | 4 | 4 | Active | 4 | 4 | Active | Active | Active | 293 | 4 | > 128 | MIC (Staphylococcus aureus [19]): 4 µg/mL
CCCCCCN(CCCCCC)C(=O)[C@@H](N)CCCCN.Cl.Cl | 64 | 64 |  |  |  |  | Active |  |  |  | 64 | Active |  |  | Active | Active | Active | 496 |  | 64 | 
CCCCCCCCN(CCCCCCCC)C(=O)[C@@H](N)CC(C)C.Cl | 64 | 2 | 2 | 4 | 4 | 4 | Active | 4 | 4 | 4 | 2 | Active | 4 | 4 | Active | Active | Active | > 1000 | 2 | > 128 | MIC (Staphylococcus aureus [19]): 2 µg/mL
CCN(CC)C(=O)[C@@H](N)CCCCN.Cl.Cl | > 128 | > 128 |  |  |  |  | Active |  |  |  | > 128 | Active |  |  | Active | Active | Active | > 1000 |  | > 128 | 
CCCCCN(CCCCC)C(=O)[C@@H](N)CCCCN.Cl.Cl | 128 | 128 |  |  |  |  | Active |  |  |  | 128 | Active |  |  | Active | Active | Active | 576 |  | 128 | 
